What was measured:
[1] = melting temperature; fluorescence melt of hairpins on a sequencing array, two-state fit, raised by 9.35 °C to match UV melts; details: sodium 0.088 M
Summary of the method: (§1)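 Cy3 signals were normalised both to pre-quench Cy3 and to control constructs. They came from library hairpins carrying annealed Cy3 and quencher oligos on a sequenced MiSeq flow cell, imaged in 50 mM Na-HEPES pH 8.0, 25 mM NaCl, in 2.5 °C steps up to 60 °C. Bootstrapped two-state fits gave melting temperature and folding enthalpy, and four replicates were combined by inverse variance. Fitted temperatures were then raised by 9.35 °C to match UV melts.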

[2] = folding enthalpy; higher = less favourable; fluorescence melt of hairpins on a sequencing array, two-state fit; details: sodium 0.088 M
Summary of the method: as §1

| Sequence | Tm [1] [°C] | folding enthalpy [2] [kcal/mol] |
| --- | --- | --- |
| GTAGCGGCGAAAGCCTAC (((..(((....)))))) | 29.9 | -10.4 |
| GTTCGGGGAAACCTGAAC ((((.((....)).)))) | 49.9 | -38.9 |
| GGACTACGAAAGTATTCC (((.(((....))).))) | 39.2 | -34.8 |
| GGGGTTCGAAAGAATCCC (((.(((....))).))) | 58.6 | -43.8 |
| GAAACGCGAAAGCGTTC (((.(((....)))))) | 50.6 | -8.94 |
| GGTTTCGAAAGAACCACC ((((((....)))..))) | 34.4 | -17.1 |
| GTTCGTGGAAACACGGAC ((.((((....)))).)) | 54.5 | -42.5 |
| GACGTAGGAAACTGTGTC (((..((....))..))) | 25.7 | -9.59 |
| GCGTTTAAACGC ((((....)))) | 54.7 | -29.4 |
| GAGGGCGAAAGCCTCCTC ((((((....)))..))) | 40.5 | -9.66 |
| GGAGTGGGAAACTACTCC (((((.(....).))))) | 49.5 | -24.8 |
| GCTGAAACGAAAGTTAGC (((..(((....)))))) | 35 | -20.6 |
| GATCAACCGATTGATC ((((((....)))))) | 41.5 | -32.6 |
| GAGGGCCGAAAGGCCTC (((.(((....)))))) | 52.6 | -9.74 |
| GACACTCCGAAAGGAGTC (((..(((....)))))) | 32 | -7.77 |
| GGCTCCGAAAGGAAAGCC ((((((....)))..))) | 54.3 | -30.1 |
| GAGTCGCCGAAAGGCCTC (((..(((....)))))) | 29.3 | -12.2 |
| CGAGGTCGGAAACGATCG (((..(((....)))))) | 41.2 | -21 |
| GTTTAACGAAAGTTTAAC (((.(((....))).))) | 36.2 | -23.4 |

| Sequence | Tm [1] [°C] | folding enthalpy [2] [kcal/mol] |
| --- | --- | --- |
| GCAGTAGGAAACCACTGC (((((.(....).))))) | 48.2 | -29.2 |
| GCCACGCGAAAGCGGCGC ((..(((....)))..)) | 60.8 | -15.9 |
| GATCAGGCAACTGATC ((((((....)))))) | 60.6 | -37.6 |
| GATCGAGTTTCGATC ((((((...)))))) | 53 | -31.4 |
| CGCTGCGGAAACGCGCG (((.(((....)))))) | 60.8 | -27.1 |
| GATCAAACTGTTGATC ((((((....)))))) | 41 | -25.7 |
| GTGTTTGGAAACAAACAC (((((((....))))))) | 59.6 | -47.9 |
| GTACGCGAAAGCGTGTAC ((((((....)))..))) | 38 | -9.86 |
| GGTTCCGAAAGGAAGACC ((((((....)))..))) | 42.1 | -15.1 |
| GTCCCGGGAAACCGAGAC (((.(((....))).))) | 46.3 | -25.8 |
| GCGTTGTACGC ((((...)))) | 65.8 | -19 |
| GTGCCCGAAAGGGTCAC ((((((....))).))) | 55 | -18.1 |
| GTTTGTACGAAAGTAAAC (((..(((....)))))) | 32.8 | -24.3 |
| GTGATGGAAACATCAC ((((((....)))))) | 56.7 | -41.8 |
| GGAACCGGAAACGGTCCC ((.((((....)))).)) | 52.9 | -19.7 |
| GAAGCACGAAAGTGATTC (((.(((....))).))) | 60 | -35.1 |
| GTGGACGGAAACACCCAC ((((..(....)..)))) | 30.4 | -12.2 |
| GATCATATTTATGATC ((((((....)))))) | 50.3 | -41.2 |
| GATCACGAAAGTGATATC ((((((....)))..))) | 50.5 | -17.3 |
